This note sets out measurements from ChEMBL document CHEMBL3351238, “Part I. Synthesis, biological evaluation and docking studies of new 2-furylbenzimidazoles as antiangiogenic agents” (Eur J Med Chem, 2014).

What is called IC50 is the concentration at which inhibition is half-maximal.

Converted amounts (≈) assume the structure as drawn.

Assay [1] relates to MCF7. The assay is described as follows: Cytotoxicity against human MCF7 cells after 48 hrs by sulforhodamine B assay. Format: functional, cell-based. As to conditions: MCF7, 48 h. An outline of the steps:
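MCF-7 cells seeded at 10^4 per well and allowed 24 h to attach, then exposed to 0.0, 5.0, 12.5, 25.0 and 50 μg/ml, six wells per dose, for 48 h at 37 °C in 5% CO2. Cells were fixed and stained with sulforhodamine B. Bound dye was recovered in Tris EDTA and read on an ELISA reader. IC50 taken from the survival-fraction versus concentration curve.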
On the technique in general: In SRB staining, fixed cells bind dye roughly in proportion to their protein.

Assay [2] relates to MCF7. The assay is described as follows: Inhibition of VEGF production in human MCF7 cells at cytotoxic IC50 level after 24 hrs by ELISA. Format: functional. An outline of the steps:
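MCF-7 from ATCC, grown in DMEM with 10% heat-inactivated FCS, penicillin and streptomycin at 37 °C in 5% CO2, 0.50 × 10^6 cells per 25 cm2 flask. Compound in DMSO (tamoxifen as reference) added for 24 h. Cells homogenized in saline. Human VEGF measured by double-antibody sandwich ELISA (biotin antibody, streptavidin-HRP, A450) against a standard curve, duplicate determinations. Inhibition relative to untreated cells.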
On the technique in general: An ELISA detects its analyte on a solid surface through an enzyme-linked reagent.

The target of assay [3] is T1, Prostaglandin G/H synthase 1 (Ovis aries, UniProt P05979).
T1 sequence (P05979 whole entry): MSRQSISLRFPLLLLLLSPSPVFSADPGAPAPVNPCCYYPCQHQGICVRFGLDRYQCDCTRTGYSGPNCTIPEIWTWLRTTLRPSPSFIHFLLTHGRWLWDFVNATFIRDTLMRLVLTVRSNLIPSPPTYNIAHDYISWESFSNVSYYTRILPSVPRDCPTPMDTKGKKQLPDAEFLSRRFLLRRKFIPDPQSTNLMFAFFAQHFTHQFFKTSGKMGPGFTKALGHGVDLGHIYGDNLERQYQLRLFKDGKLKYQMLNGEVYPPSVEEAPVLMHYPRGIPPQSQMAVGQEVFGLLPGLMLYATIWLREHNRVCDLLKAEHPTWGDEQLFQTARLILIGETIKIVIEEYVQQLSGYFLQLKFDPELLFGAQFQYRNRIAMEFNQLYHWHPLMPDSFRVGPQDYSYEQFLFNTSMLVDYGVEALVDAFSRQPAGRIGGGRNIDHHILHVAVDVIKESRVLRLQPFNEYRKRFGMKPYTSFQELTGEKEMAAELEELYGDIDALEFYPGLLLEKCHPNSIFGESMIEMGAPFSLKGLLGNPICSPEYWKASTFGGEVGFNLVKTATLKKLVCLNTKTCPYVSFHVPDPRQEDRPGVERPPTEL
Briefly: Inhibition of ovine COX1 assessed as reduction in PGH2-dervied PGF2alpha production using arachidonic acid substrate by enzyme immunoassay. An outline of the steps:
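Arachidonic acid added and reaction stopped with HCl after 2 min. PGH2 reduced with SnCl2 and PGF2α quantified by competitive EIA at 410 nm. IC50 from concentration–inhibition curve, duplicates.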

`CCOC(=O)C/C(C)=N/NC(=O)Cn1c(-c2ccc(C)o2)nc2ccccc21` yielded an IC50 with MCF7 [1] of 19.6 µg/mL (≈ 51.3 µM). The “inhibition (INH)” value with MCF7 [2] is on record as 24%.
In the case of `Nn1c(Cn2c(-c3ccco3)nc3ccccc32)n[nH]c1=S`, the 50% inhibitory concentration (IC50) in assay [3] is above 50 µM; in the assay on MCF7 [1], 20.5 µg/mL (≈ 65.6 µM). Also, the “inhibition (INH)” value in the assay on MCF7 [2] turned out to be 91%.
The compound `Cc1ccc(-c2nc3ccccc3n2Cc2n[nH]c(=S)o2)o1` showed a concentration for half-maximal inhibition (IC50) in the assay with MCF7 [1] of 16.6 µg/mL (≈ 53.1 µM). Moreover, the “inhibition (INH)” value in the assay on MCF7 [2] was found to be 39%.
Take `S=c1[nH]nc(Cn2c(-c3ccco3)nc3ccccc32)o1`: half-maximal inhibition in the assay with MCF7 [1] (IC50) required 16.9 µg/mL (≈ 56.6 µM). Also, the “inhibition (INH)” value with MCF7 [2] is on record as 41%.
On the same counts, the results for `CCOC(=O)C/C(C)=N/NC(=O)Cn1c(-c2ccco2)nc2ccccc21` are 17 µg/mL (≈ 46.1 µM) and 38%.
On the same counts, the results for `CCOC(=O)Cn1c(-c2ccco2)nc2ccccc21` are 15.2 µg/mL (≈ 56.2 µM) and 62%.
For the compound `NNC(=O)Cn1c(-c2ccc(CNCc3ccccc3)o2)nc2ccccc21`, it took 19.3 µg/mL (≈ 51.4 µM) to reach half-maximal inhibition with MCF7 [1] (IC50). The “inhibition (INH)” value in the assay on MCF7 [2] is on record as 19%.
For `CCOC(=O)Cn1c(-c2ccc(C)o2)nc2ccccc21`, in the assay with MCF7 [1], the IC50 came out at 17.8 µg/mL (≈ 62.6 µM). Also, the “inhibition (INH)” value in the assay on MCF7 [2] is 28%.
Turning to `O=S(=O)(c1ccccc1)n1c(-c2ccco2)nc2ccccc21`, in the assay with MCF7 [1], the half-inhibitory concentration (IC50) was determined as 21.2 µg/mL (≈ 65.4 µM). Also, the “inhibition (INH)” value with MCF7 [2] turned out to be 14%.
Consider `Cc1ccc(-c2nc3ccccc3n2CC(=O)NN)o1`, for which the IC50 was above 50 µM in assay [3] and 22.4 µg/mL (≈ 82.9 µM) in the assay on MCF7 [1]. The “inhibition (INH)” value with MCF7 [2] is 86%.
Turning to `Cc1ccc(-c2nc3ccccc3n2S(=O)(=O)c2ccccc2)o1`, in the assay on MCF7 [1], the IC50 was determined as 8.63 µg/mL (≈ 25.5 µM). Also, the “inhibition (INH)” value with MCF7 [2] is on record as 98%.
On the same counts, the results for `NNC(=O)Cn1c(-c2ccco2)nc2ccccc21` are 20.2 µg/mL (≈ 78.8 µM) and 24%.
Turning to `NNC(=O)Cn1c(-c2ccc(CNc3ccncc3)o2)nc2ccccc21`, the concentration for half-maximal inhibition (IC50) is above 50 µM in assay [3] and 22 µg/mL (≈ 60.7 µM) with MCF7 [1]. Also, the “inhibition (INH)” value in the assay with MCF7 [2] is reported as 90%.
As to `c1coc(-c2nc3ccccc3[nH]2)c1` [FUBERIDAZOLE], the half-maximal inhibitory concentration (IC50) in the assay with MCF7 [1] is 21.5 µg/mL (≈ 117 µM). For the same compound, in the assay with MCF7 [2], the “inhibition (INH)” value worked out at 15%.
For `Cc1ccc(-c2nc3ccccc3[nH]2)o1`, in that order: 14 µg/mL (≈ 70.6 µM) and 95%.
`CSc1nnc(-n2c(-c3ccco3)nc3ccccc32)o1` registered a half-inhibitory concentration (IC50) in the assay with MCF7 [1] of 19.3 µg/mL (≈ 64.7 µM). Besides, in the assay with MCF7 [2], the “inhibition (INH)” value turned out to be 16%.
`CC/C(=C(\c1ccccc1)c1ccc(OCCN(C)C)cc1)c1ccccc1` [TAMOXIFEN] had a 50% inhibitory concentration (IC50) with MCF7 [1] of 8 µg/mL (≈ 21.5 µM). Also, in the assay on MCF7 [2], the “inhibition (INH)” value came out at 98%.
On the same counts, the results for `c1ccc(Cn2c(-c3ccco3)nc3ccccc32)cc1` are 6.98 µg/mL (≈ 25.4 µM) and 98%.
